Results: BindingDB's records for doi:10.1021/jm200203f (Washington University, 2011)

Experiments:
D(2) dopamine receptor = D(2) dopamine receptor (Homo sapiens, UniProt P14416); experiment: Displacement of [125I]IABN from human dopamine D2 long receptor expressed in HEK293 cells after 60 mins by gamma counting
D(3) dopamine receptor = D(3) dopamine receptor (Homo sapiens, UniProt P35462); experiment: Displacement of [125I]IABN from human dopamine D3 receptor expressed in HEK293 cells after 60 mins by gamma counting
Chain of D(3) dopamine receptor (P35462 as listed by the source): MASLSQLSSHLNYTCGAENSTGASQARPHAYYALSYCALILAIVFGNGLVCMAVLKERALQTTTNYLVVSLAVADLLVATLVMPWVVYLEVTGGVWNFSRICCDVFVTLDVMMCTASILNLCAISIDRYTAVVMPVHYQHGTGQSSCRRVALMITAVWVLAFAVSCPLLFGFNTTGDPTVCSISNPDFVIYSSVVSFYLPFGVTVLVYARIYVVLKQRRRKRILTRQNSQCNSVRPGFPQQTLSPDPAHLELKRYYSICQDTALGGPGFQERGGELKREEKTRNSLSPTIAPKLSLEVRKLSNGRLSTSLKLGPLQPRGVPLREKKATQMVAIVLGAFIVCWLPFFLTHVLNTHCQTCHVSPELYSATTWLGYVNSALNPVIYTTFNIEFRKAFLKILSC

[1] = target: Sigma non-opioid intracellular receptor 1 (Cavia porcellus, UniProt Q60492); experiment: Displacement of (+)-[3H]pentazocine from sigma 1 receptor in guinea pig brain membrane homogenates after 90 mins by liquid scintillation counting
Chain of Sigma non-opioid intracellular receptor 1 (Q60492 whole entry): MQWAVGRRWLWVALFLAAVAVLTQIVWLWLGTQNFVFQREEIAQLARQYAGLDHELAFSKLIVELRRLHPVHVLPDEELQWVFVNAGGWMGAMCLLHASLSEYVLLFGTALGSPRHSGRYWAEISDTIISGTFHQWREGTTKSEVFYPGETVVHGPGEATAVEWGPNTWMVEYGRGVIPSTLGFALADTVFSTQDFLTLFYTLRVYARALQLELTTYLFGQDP

[2] = target: T1, Vesicular acetylcholine transporter (Homo sapiens, UniProt Q16572); experiment: Displacement of (-)-[3H]vesamicol from human VAChT expressed in rat PC12 A123.7 cells after 20 hrs
T1 sequence (Q16572 whole entry): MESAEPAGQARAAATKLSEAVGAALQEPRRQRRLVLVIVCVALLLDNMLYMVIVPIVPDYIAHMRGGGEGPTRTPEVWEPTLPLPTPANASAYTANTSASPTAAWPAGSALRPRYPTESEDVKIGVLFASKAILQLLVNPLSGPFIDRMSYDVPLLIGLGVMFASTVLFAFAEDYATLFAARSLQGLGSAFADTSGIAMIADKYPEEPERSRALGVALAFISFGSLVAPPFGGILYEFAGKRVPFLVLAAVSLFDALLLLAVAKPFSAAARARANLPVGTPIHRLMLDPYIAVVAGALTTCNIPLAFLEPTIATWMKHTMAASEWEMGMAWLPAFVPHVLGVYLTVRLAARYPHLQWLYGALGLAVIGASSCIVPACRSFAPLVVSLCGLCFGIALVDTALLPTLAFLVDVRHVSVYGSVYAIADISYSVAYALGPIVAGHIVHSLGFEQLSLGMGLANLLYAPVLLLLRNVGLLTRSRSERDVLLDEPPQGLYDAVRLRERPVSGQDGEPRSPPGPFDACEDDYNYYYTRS

[3] = target: T2, 5-hydroxytryptamine receptor 1A (Homo sapiens, UniProt P08908); experiment: Displacement of [3H]8-OH-DPAT from human 5HT1A receptor after 60 mins by liquid scintillation counting
T2 sequence (P08908 whole entry): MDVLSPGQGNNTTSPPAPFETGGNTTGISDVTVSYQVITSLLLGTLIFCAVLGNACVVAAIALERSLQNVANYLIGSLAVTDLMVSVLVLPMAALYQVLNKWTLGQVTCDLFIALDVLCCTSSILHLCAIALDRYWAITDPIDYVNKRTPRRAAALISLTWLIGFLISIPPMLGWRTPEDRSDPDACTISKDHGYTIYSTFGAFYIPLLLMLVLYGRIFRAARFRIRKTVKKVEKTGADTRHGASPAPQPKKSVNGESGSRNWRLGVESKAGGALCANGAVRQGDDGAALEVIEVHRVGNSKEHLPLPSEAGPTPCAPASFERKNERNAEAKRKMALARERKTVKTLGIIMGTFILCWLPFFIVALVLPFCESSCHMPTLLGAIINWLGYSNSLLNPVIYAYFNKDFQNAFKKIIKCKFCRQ
How it was run: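 Inhibitor spanned 0.1 nM–10 µM or 0.01 nM–1 µM; 10 µM WAY-100635 defined nonspecific binding. Cold wash, filtration, scintillation counting; IC50 by nonlinear regression.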

Chain of D(2) dopamine receptor (P14416 whole entry): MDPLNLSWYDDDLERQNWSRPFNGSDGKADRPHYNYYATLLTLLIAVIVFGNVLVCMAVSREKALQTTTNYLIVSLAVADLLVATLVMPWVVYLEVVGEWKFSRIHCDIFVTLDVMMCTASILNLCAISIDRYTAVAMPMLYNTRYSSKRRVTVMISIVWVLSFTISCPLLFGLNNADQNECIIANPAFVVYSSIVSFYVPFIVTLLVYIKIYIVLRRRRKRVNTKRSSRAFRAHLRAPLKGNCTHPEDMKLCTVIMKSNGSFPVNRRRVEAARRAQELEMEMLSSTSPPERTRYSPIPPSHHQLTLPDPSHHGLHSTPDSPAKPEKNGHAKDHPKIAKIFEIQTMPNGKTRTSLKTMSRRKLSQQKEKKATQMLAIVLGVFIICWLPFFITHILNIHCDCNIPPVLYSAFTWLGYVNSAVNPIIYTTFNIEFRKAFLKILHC

COc1ccc(C(=O)C2CCN([C@H]3CCN(Cc4ccc(F)cc4)C[C@@H]3O)CC2)cc1
Ki (D(2) dopamine receptor): 1.49 µM
Ki (D(3) dopamine receptor): > 15 µM

COc1ccc(C(=O)C2CCN([C@H]3CN(Cc4cccnc4)CC[C@@H]3O)CC2)cc1
Ki [1]: 2.23 µM
Ki [2]: 0.107 µM

O=C(c1ccc(F)cc1)C1CCN([C@H]2CCN(Cc3ccc(F)cc3)C[C@@H]2O)CC1
Ki [1]: 0.00048 µM
Ki [3]: 2.54 µM
Ki (D(2) dopamine receptor): 1.35 µM
Ki (D(3) dopamine receptor): > 20 µM

O=C(c1ccc(F)cc1)C1CCN([C@H]2CN(Cc3cccnc3)CC[C@@H]2O)CC1
Ki [1]: 1.16 µM
Ki [2]: 0.237 µM

COc1ccc(C(=O)C2CCN([C@H]3CN(Cc4ccccc4)CC[C@@H]3O)CC2)cc1
Ki [1]: 0.208 µM
Ki [2]: 0.036 µM

O=C(c1ccc(F)cc1)C1CCN([C@H]2CCN(C(=O)c3ccc(F)cc3)C[C@@H]2O)CC1
Ki [1]: 3.14 µM
Ki [2]: 3.6 µM
